Assays:
Cavia porcellus [1] = organism: Cavia porcellus; test: In vitro nitric oxide release incubated in the absence of N-acetyl-cysteamine in phosphate buffer; format: functional
Summary of the method: (§1)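 Compound (0.0075 mmol) stirred under argon at 37 °C for 1 h in 0.1 M phosphate buffer pH 7.40/acetonitrile 1:1; line 6 with N-acetylcysteamine 1 equiv per ONO2, line 5 without. After air exposure, Griess reagent 10 min, A540; nitrite quantified against 3–24 µM NaNO2 standards; % NO from one ONO2, control without compound, n = 3.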

Cavia porcellus [2] = organism: Cavia porcellus; test: In vitro nitric oxide release incubated in the presence of N-acetyl-cysteamine in phosphate buffer; format: functional; summary of the method: as §1

With `O=[N+]([O-])OCC(CO[N+](=O)[O-])O[N+](=O)[O-]` [NITROGLYCERIN] the Release (Cavia porcellus [1]) was 0.18% and the Release (Cavia porcellus [2]) was 5.3%.
